From ChEMBL document CHEMBL1126115, “Synthesis of a homologous series of ketomethylene arginyl pseudodipeptides and application to low molecular weight hirudin-like thrombin inhibitors” (J Med Chem, 1992)
Starred links: 1 amine or outer side, 2 acyl side, 3 side chain; linkers in the order of their positions; H or OH if unused. Non-standard residues stand in square brackets, D forms with d. Residues, ends and D or L forms follow the SMILES beside them. X1 = NC(N)=NCCCC(N[*:1])C(=O)CCCCC(=O)[*:2]; X2 = O=C(C/C=C/CN[*:1])[*:2]

Each molecule was assayed on Rattus norvegicus (assay: Antithrombotic effect compared to recombinant hirudin in the rat rretiovenous shunt model after intravenous administration).
Format: functional
How it was run: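 Urethane-anaesthetised rats on a temperature-controlled heating plate; right carotid artery and left jugular vein catheterised and joined by a 2-cm glass capillary (1 mm internal diameter) as thrombogenic surface. Compound or saline given intravenously 5 min before the shunt was opened. Patency followed by capillary temperature rise (thermocouple). ED15 is the dose giving a 15-min prolongation of shunt patency.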

SMILES | ED15 [mg/kg]
CC[C@H](C)[C@H](NC(=O)[C@@H]1CCCN1C(=O)[C@H](CCC(=O)O)NC(=O)[C@H](Cc1ccccc1)NC(=O)[C@H](CC(=O)O)NC(=O)C/C=C/CNC(=O)C/C=C/CNC(=O)CCCCC(=O)[C@H](CCCN=C(N)N)NC(=O)[C@@H]1CCCN1C(=O)[C@@H](Cc1ccccc1)NC(C)=O)C(=O)N1CCC[C@H]1C(=O)N[C@@H](CC(C)C)C(=O)O | 6.27

Each molecule was assayed against Prothrombin (Homo sapiens, UniProt P00734) (assay: Compound was evaluated for their ability to inhibit the alpha-thrombin-mediated hydrolysis of the fluorescent substrate Tos-Gly-Pro-Arg-Amc).
How it was run: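 Human α-thrombin (30 pM) added to start the reaction, 25 °C, 0.1 M Tris-HCl pH 7.8 with 0.1 M NaCl and 0.1% PEG 6000. […] Initial rates of Amc fluorescence read at ex 383/em 455 nm, calibrated against free 7-amino-4-methylcoumarin. Ki obtained by nonlinear fit to a competitive inhibition equation.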

SMILES | Ki [nM]
CC[C@H](C)[C@H](NC(=O)[C@H](CCC(=O)O)NC(=O)[C@H](CCC(=O)O)NC(=O)[C@H](Cc1ccccc1)NC(=O)[C@H](CC(=O)O)NC(=O)CNC(=O)[C@H](CC(=O)O)NC(=O)[C@H](CC(N)=O)NC(=O)[C@H](Cc1c[nH]cn1)NC(=O)[C@H](CO)NC(=O)[C@H](CCC(N)=O)NC(=O)CC(=O)[C@H](CCCN=C(N)N)NC(=O)[C@@H]1CCCN1C(=O)[C@H](Cc1ccccc1)NC(C)=O)C(=O)N1CCC[C@H]1C(=O)N[C@@H](CCC(=O)O)C(=O)N[C@@H](CCC(=O)O)C(=O)N[C@@H](Cc1ccc(O)cc1)C(=O)N[C@@H](CC(C)C)C(=O)N[C@@H](CCC(N)=O)C(=O)O | 3.8
CC[C@H](C)[C@H](NC(=O)[C@@H]1CCCN1C(=O)[C@H](CCC(=O)O)NC(=O)[C@H](Cc1ccccc1)NC(=O)[C@H](CC(=O)O)NC(=O)C/C=C/CNC(=O)CCCCC(=O)[C@H](CCCN=C(N)N)NC(=O)[C@@H]1CCCN1C(=O)[C@H](Cc1ccccc1)NC(C)=O)C(=O)N1CCC[C@H]1C(=O)N[C@@H](CC(C)C)C(=O)O (HELM PEPTIDE1{[ac].F.P.[NC(N)=NCCC[C@H](N[*:1])C(=O)CCCCC(=O)[*:2]].[O=C(C/C=C/CN[*:1])[*:2]].D.F.E.P.I.P.L}$$$$V2.0) | 300
CC[C@H](C)[C@H](NC(=O)[C@@H]1CCCN1C(=O)[C@H](CCC(=O)O)NC(=O)[C@H](Cc1ccccc1)NC(=O)[C@H](CC(=O)O)NC(=O)C/C=C/CNC(=O)C/C=C/CNC(=O)C/C=C/CNC(=O)CCCCC(=O)C(CCCN=C(N)N)NC(=O)[C@@H]1CCCN1C(=O)[C@H](Cc1ccccc1)NC(C)=O)C(=O)N1CCC[C@H]1C(=O)N[C@@H](CC(C)C)C(=O)O (stereo partly drawn) (Ac-FP[X1][X2][X2][X2]DFEPIPL-OH) | 3.2
CC[C@H](C)[C@H](NC(=O)[C@@H]1CCCN1C(=O)[C@H](CCC(=O)O)NC(=O)[C@H](Cc1ccccc1)NC(=O)[C@H](CC(=O)O)NC(=O)C/C=C/CNC(=O)C/C=C/CNC(=O)CCCCC(=O)C(CCCN=C(N)N)NC(=O)[C@@H]1CCCN1C(=O)[C@H](Cc1ccccc1)NC(C)=O)C(=O)N1CCC[C@H]1C(=O)N[C@@H](CC(C)C)C(=O)O (stereo partly drawn) | 3.5

The remaining lines, values ahead:

Ki [nM] | SMILES
0.14 | CC[C@H](C)[C@H](NC(=O)[C@H](CCC(=O)O)NC(=O)[C@H](CCC(=O)O)NC(=O)[C@H](Cc1ccccc1)NC(=O)[C@H](CC(=O)O)NC(=O)CNC(=O)[C@H](CC(=O)O)NC(=O)[C@H](CC(N)=O)NC(=O)[C@H](Cc1c[nH]cn1)NC(=O)[C@H](CO)NC(=O)[C@H](CCC(N)=O)NC(=O)CCCCC(=O)[C@H](CCCN=C(N)N)NC(=O)[C@@H]1CCCN1C(=O)[C@H](Cc1ccccc1)NC(C)=O)C(=O)N1CCC[C@H]1C(=O)N[C@@H](CCC(=O)O)C(=O)N[C@@H](CCC(=O)O)C(=O)N[C@@H](Cc1ccc(O)cc1)C(=O)N[C@@H](CC(C)C)C(=O)N[C@@H](CCC(N)=O)C(=O)O
0.56 | CC[C@H](C)[C@H](NC(=O)[C@H](CCC(=O)O)NC(=O)[C@H](CCC(=O)O)NC(=O)[C@H](Cc1ccccc1)NC(=O)[C@H](CC(=O)O)NC(=O)CNC(=O)[C@H](CC(=O)O)NC(=O)[C@H](CC(N)=O)NC(=O)[C@H](Cc1c[nH]cn1)NC(=O)[C@H](CO)NC(=O)[C@H](CCC(N)=O)NC(=O)CCCC(=O)[C@H](CCCN=C(N)N)NC(=O)[C@@H]1CCCN1C(=O)[C@H](Cc1ccccc1)NC(C)=O)C(=O)N1CCC[C@H]1C(=O)N[C@@H](CCC(=O)O)C(=O)N[C@@H](CCC(=O)O)C(=O)N[C@@H](Cc1ccc(O)cc1)C(=O)N[C@@H](CC(C)C)C(=O)N[C@@H](CCC(N)=O)C(=O)O
2.8 | CC[C@H](C)[C@H](NC(=O)[C@@H]1CCCN1C(=O)[C@H](CCC(=O)O)NC(=O)C(Cc1ccccc1)NC(=O)[C@H](CC(=O)O)NC(=O)CNC(=O)[C@H](CC(=O)O)NC(=O)[C@H](CC(N)=O)NC(=O)[C@H](Cc1cnc[nH]1)NC(=O)[C@H](CO)NC(=O)[C@H](CCC(N)=O)NC(=O)[C@@H]1CCCN1C(=O)[C@H](CCCNC(=N)N)N(C)C(=O)[C@@H]1CCCN1C(=O)C(Cc1ccccc1)NC(C)=O)C(=O)N1CCC[C@H]1C(=O)N[C@@H](CC(C)C)C(=O)O (stereo in doubt)
